Legend:
[1] = target: Mitogen-activated protein kinase 8 (Homo sapiens, UniProt P45983); experiment: Inhibition of JNK1
[2] = target: c-Jun N-terminal kinase, JNK (Homo sapiens, UniProt P45983+P53779+P45984); experiment: Inhibition of TNF-alpha-stimulated cJun phosphorylation in HepG2 cells; type: functional, cell-based
Summary of the method: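 Cell-based ELISA in HepG2 cells detecting phospho-c-Jun after TNFa stimulation. Inhibition of c-Jun phosphorylation read out and expressed as IC50.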

[3] = target: Mitogen-activated protein kinase 9 (Homo sapiens, UniProt P45984); experiment: Inhibition of JNK2
MAP kinase p38 = MAP kinase p38 (Homo sapiens, UniProt O15264+Q15759+Q16539+P53778); experiment: Inhibition of p38; type: protein assay
[4] = target: Mitogen-activated protein kinase 1 (Homo sapiens, UniProt P28482); experiment: Inhibition of ERK2
[5] = Stability in human liver microsome after 30 mins; type: ADME; conditions: liver microsomes, read-out: Stability
Summary of the method: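 Parent compound incubated with human liver microsomes for 30 min. Percentage of parent recovered afterwards was measured.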

Mitogen-activated protein kinase 8, sequence (P45983 whole entry): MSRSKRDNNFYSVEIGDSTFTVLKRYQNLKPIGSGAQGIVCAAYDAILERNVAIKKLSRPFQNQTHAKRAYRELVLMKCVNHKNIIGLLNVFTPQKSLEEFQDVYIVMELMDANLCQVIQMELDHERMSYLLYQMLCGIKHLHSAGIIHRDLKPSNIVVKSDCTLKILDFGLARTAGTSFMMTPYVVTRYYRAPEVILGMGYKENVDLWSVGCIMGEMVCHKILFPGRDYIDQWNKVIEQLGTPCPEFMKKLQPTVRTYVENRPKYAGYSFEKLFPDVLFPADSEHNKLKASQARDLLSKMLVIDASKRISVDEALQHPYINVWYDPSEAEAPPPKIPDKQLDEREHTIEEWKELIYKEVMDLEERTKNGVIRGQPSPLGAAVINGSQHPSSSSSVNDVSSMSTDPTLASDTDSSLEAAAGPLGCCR
Mitogen-activated protein kinase 9, sequence (P45984 whole entry): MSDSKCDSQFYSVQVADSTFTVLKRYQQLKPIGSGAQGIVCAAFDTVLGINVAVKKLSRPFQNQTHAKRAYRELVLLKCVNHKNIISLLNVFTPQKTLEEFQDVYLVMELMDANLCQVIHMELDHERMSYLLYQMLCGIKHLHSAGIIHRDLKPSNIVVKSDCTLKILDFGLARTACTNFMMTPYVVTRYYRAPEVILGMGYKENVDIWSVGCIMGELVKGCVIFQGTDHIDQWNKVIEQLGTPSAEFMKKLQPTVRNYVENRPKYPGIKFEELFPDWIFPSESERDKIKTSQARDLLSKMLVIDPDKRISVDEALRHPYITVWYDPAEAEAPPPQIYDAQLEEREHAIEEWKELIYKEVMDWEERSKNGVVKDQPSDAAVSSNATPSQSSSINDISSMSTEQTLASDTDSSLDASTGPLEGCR
Mitogen-activated protein kinase 1, sequence (P28482 whole entry): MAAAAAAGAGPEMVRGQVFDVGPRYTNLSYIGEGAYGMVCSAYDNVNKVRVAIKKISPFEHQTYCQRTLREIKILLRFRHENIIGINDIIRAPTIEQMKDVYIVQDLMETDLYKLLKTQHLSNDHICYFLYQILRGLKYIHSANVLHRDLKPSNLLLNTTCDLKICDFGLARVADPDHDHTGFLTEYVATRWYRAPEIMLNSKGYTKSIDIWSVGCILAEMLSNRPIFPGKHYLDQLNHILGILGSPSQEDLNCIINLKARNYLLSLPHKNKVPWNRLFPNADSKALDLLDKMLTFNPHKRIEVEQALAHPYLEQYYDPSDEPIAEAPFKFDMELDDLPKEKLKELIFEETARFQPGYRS

IC50 [1]	IC50 [2]	Compound	other results
> 10 µM		Cc1nn(C)c2c1c(=O)c1ccccc1n2O	
7.64 µM	> 30 µM	CCOC(=O)Cn1nc(C)c2c(=O)c3cc(Cl)ccc3n(O)c21	
0.5 µM	> 30 µM	CCNC(=O)NCCCc1nn(C)c2c1c(=O)c1cc(Cl)ccc1n2O	
> 10 µM		Cc1nn(C)c2c1c(=O)c1cc(Cl)ccc1n2OC1CCCC1	
	> 30 µM	Cc1nn(C)c2c1c(=O)c1cc(Cl)ccc1n2O	IC50 [3]: 3.1 µM; IC50 (MAP kinase p38): > 50 µM; IC50 [4]: > 50 µM; remaining at 0.5 h [5]: 100%
2.83 µM	> 30 µM	Cn1nc(CCN)c2c(=O)c3cc(Cl)ccc3n(O)c21	
> 10 µM		COC(=O)c1nn(C)c2c1c(=O)c1cc(Cl)ccc1n2O	
2.64 µM	> 30 µM	CC(C)c1nn(C)c2c1c(=O)c1cc(Cl)ccc1n2O	
4.19 µM	> 30 µM	CCn1nc(C)c2c(=O)c3cc(Cl)ccc3n(O)c21	
0.92 µM	> 30 µM	Cc1nn(C)c2c1c(=O)c1cc(Br)ccc1n2O	
> 10 µM		COc1cc(Cl)cc2c(=O)c3c(C(F)(F)F)nn(C)c3n(O)c12	
8.77 µM	> 30 µM	CNC(=O)Cn1nc(C)c2c(=O)c3cc(Cl)ccc3n(O)c21	
> 10 µM		Cn1nc(C(C)(C)C)c2c(=O)c3cc(Cl)ccc3n(O)c21	
4.41 µM	> 30 µM	Cc1nn(CC(=O)O)c2c1c(=O)c1cc(Cl)ccc1n2O	
> 10 µM		Cc1nn(C)c2c1c(=O)c1cc(Cl)ccc1n2OC(C)C	
0.78 µM	> 30 µM	CC(=O)NCCc1nn(C)c2c1c(=O)c1cc(Cl)ccc1n2O	
5.14 µM	> 30 µM	Cn1nc(C(F)(F)F)c2c(=O)c3cc(Cl)c(Cl)cc3n(O)c21	
1.31 µM	26.6 µM	CCCc1nn(C)c2c1c(=O)c1cc(Cl)ccc1n2O	

IC50 [1]	IC50 [2]	Compound	other results
> 10 µM		Cc1nn(C)c2c1c(=O)c1cc(Cl)ccc1n2OCc1ccccc1	
0.43 µM	> 30 µM	CCOC(=O)NCCc1nn(C)c2c1c(=O)c1cc(Cl)ccc1n2O	
0.75 µM	> 30 µM	CNC(=O)CCCc1nn(C)c2c1c(=O)c1cc(Cl)ccc1n2O	
2.41 µM	14.7 µM	COCCc1nn(C)c2c1c(=O)c1cc(Cl)ccc1n2O	
> 10 µM		CN(C)c1cc2c(cc1Cl)c(=O)c1c(C(F)(F)F)nn(C)c1n2O	
> 10 µM		Cc1nn(C)c2nc3ccc(Cl)cc3c(O)c12	
7.67 µM	> 30 µM	Cc1nn(CCO)c2c1c(=O)c1cc(Cl)ccc1n2O	
0.96 µM	32 µM	CCc1nn(C)c2c1c(=O)c1cc(Cl)ccc1n2O	
2.78 µM	10.6 µM	CCOn1c2ccc(Cl)cc2c(=O)c2c(C)nn(C)c21	
2.74 µM	> 30 µM	Cn1nc(CCCC(=O)O)c2c(=O)c3cc(Cl)ccc3n(O)c21	
> 10 µM		Cc1nn(C)c2c1c(=O)c1cc(-c3ccccc3)ccc1n2O	
> 10 µM		Cn1nc(CCC(=O)O)c2c(=O)c3cc(Cl)ccc3n(O)c21	
> 10 µM		Cc1nn(C)c2c1c(=O)c1cc(-c3cc[nH]n3)ccc1n2O	
0.52 µM	> 30 µM	CCCCc1nn(C)c2c1c(=O)c1cc(Cl)ccc1n2O	
> 10 µM		Cn1nc(-c2ccc(N)cc2)c2c(=O)c3cc(Cl)ccc3n(O)c21	
4.59 µM	19.4 µM	COn1c2ccc(Cl)cc2c(=O)c2c(C)nn(C)c21	
> 10 µM		Cn1nc(C(F)(F)F)c2c(=O)c3c(Cl)c(Cl)ccc3n(O)c21	
0.29 µM	0.85 µM	Cn1c2[n+]([O-])c3ccc(Cl)cc3c(=O)c-2c2n1C(=O)NCC2	

Source: ChEMBL document CHEMBL1147685, “Synthesis and SAR of 1,9-dihydro-9-hydroxypyrazolo[3,4-b]quinolin-4-ones as novel, selective c-Jun N-terminal kinase inhibitors” (Bioorg Med Chem Lett, 2006)
